In the library only some 2.3% were active in any assay of this set; here they are far more common.
TRPC4 block – blocks the mouse TRPC4 cation channel; AID 2247; 300,000 tested, 0.39% active; HEK293 TRPC4beta/mu-opioid, DAMGO-evoked Fluo4 calcium flux; hits give low values; Q9QUQ5; B-score at 10 µM;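 active = B-score over 3 SD under the library average, no early fluorescence shift, positive overall ratio signal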
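Assay system – HEK293 line stably carrying TRPC4beta and mu-opioid receptor · Doses – single dose · Detection – Fluo4 calcium-dye fluorescence, kinetic read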
TRPC4 PAM – allosterically enhances the mouse TRPC4 cation channel | Q9QUQ5 | HEK293 TRPC4beta/mu-opioid, DAMGO EC20, Fluo-4 Ca2+ flux; hits give high values | B-score at 10 µM | 310,000 tested, 0.42% active;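 active = B-score of calcium response area above 5 SD of library B-scores, with initial fluorescence ratio within 5 SD of library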
TRPC6 activator – activates the mouse TRPC6 cation channel; AID 2550; Q61143; B-score at 10 µM; HEK293-TRPC6 membrane potential dye fluorescence; hits give high values; 310,000 tested, 0.13% active;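 active = B-score of the integrated fluorescence ratio above library mean plus 3 SD, and starting fluorescence ratio within library mean plus 5 SD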;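 note: higher score means more depolarization so channel activation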
Target sequence (Q61143 whole entry, looked up): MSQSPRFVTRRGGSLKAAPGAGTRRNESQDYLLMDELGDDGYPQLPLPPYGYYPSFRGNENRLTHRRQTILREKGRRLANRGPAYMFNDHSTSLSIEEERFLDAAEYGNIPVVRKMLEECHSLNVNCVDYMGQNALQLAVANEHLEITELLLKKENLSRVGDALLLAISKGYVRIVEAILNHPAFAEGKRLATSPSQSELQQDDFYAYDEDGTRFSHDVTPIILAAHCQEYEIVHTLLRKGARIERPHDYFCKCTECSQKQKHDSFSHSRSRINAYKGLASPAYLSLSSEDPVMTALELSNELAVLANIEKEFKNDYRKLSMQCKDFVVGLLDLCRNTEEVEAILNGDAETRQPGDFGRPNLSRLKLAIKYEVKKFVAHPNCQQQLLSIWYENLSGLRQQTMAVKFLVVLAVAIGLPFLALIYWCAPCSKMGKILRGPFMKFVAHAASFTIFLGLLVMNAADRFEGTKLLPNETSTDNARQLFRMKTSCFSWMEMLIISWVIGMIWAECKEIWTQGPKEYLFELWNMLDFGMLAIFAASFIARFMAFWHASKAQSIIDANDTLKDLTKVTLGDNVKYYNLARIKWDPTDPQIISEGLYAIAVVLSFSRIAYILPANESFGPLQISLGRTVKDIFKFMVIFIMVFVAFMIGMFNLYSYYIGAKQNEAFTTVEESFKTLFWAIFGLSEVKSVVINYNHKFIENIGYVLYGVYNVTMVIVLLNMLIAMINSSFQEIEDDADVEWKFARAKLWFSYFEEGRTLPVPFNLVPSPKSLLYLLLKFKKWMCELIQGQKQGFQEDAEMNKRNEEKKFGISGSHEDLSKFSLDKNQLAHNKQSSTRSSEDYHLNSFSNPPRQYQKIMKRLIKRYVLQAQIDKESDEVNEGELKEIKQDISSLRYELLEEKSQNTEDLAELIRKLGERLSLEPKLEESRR
TRPC6 inh – inhibitors of mouse TRPC6 channel. 310,000 tested, 1.1% active. HEK293-TRPC6, membrane potential dye, ACh-evoked depolarization; hits give low values. B-score at 10 µM;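 active = B-score under library mean minus 3 SD, initial fluorescence not abnormally high, positive integrated signal ratio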;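 note: B-score derived from integrated fluorescence ratio over the kinetic read; more negative B-score means stronger inhibition of depolarization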
TRPC4 agonist – activators of mouse TRPC4 channel. 310,000 tested, 0.49% active. AID 2237. Q9QUQ5. B-score at 10 µM. HEK293 TRPC4beta/mu-opioid, Fluo4 calcium fluorescence; hits give high values;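 active = B-score above 5 SD of library B-scores, and initial fluorescence ratio not above library mean plus 5 SD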;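 note: positive B-score marks a calcium rise read as TRPC4 activation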
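System – HEK293 cells stably co-expressing mouse TRPC4beta and mu-opioid receptor · Signal – Fluo4 calcium-sensitive dye fluorescence, kinetic, 1 Hz baseline · Benchmarks – buffer (low) and maximal DAMGO (high) · Read-out – B score of integrated fluorescence ratio per well · Incubation – dye loading 45 min room temperature, 110 s kinetic read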
TRPC4 spec 2 – second selectivity test of TRPC6 inhibitors: effect on mouse TRPC4. shares compounds with TRPC6 inh. HEK293 TRPC4/MOR, membrane potential dye fluorescence; channel activated by saturating DAMGO dose. inhibition, % at 10 µM. 920 tested, 42% active;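 active = compounds whose fluorescence signal differed from control wells by over 3 SD, either direction, in both duplicate plates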
TRPC4 spec – selectivity of TRPC6 inhibitors: effect on mouse TRPC4. shares compounds with TRPC6 inh. HEK293 TRPC4/mu-opioid, membrane potential fluorescence. activity change, negative = inhibition, % at 10 µM. 920 tested, 61% active;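 active = rise or fall in signal beyond 3 SD of buffer-only wells in both replicate plates, either sign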;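 note: integrated kinetic ratio of fluorescence range over baseline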
HEK293 MPD ctr 2-1 – second check of TRPC6 inhibitor effects in parental HEK293 cells. shares compounds with TRPC6 inh. parental HEK293 membrane potential dye fluorescence; maximal acetylcholine challenge after compound addition. signal change vs control, % at 10 µM. 920 tested, 31% active. AID 2779;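 active = membrane potential signal moving either way by over 3 SD of the maximum-effect control, in both duplicate plates, meaning non-specific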
HEK293 MPD ctr-1 – counter-screen for TRPC6 inhibitors: effect in parental HEK293 cells. shares compounds with TRPC6 inh. parental HEK293 membrane potential dye fluorescence. membrane potential signal change, % at 10 µM. 920 tested, 60% active. AID 2780;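 active = membrane potential signal shifting up or down by more than 3 SD of buffer-only wells, on both duplicate plates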
HEK293 MPD ctr-2 – counter-screen for TRPC6 modulators: effect in parental HEK293 cells. membrane potential signal change, % at 10 µM. AID 488924. membrane potential dye fluorescence. shares compounds with TRPC6 inh. 2,400 tested, 51% active;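 active = membrane potential signal moves up or down beyond 5 SD from buffer-only wells, on both duplicate plates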
HEK293 MPD ctr 2-2 – parental HEK293 nonspecific activity of TRPC6 modulators, second screen; shares compounds with TRPC6 inh; membrane potential dye fluorescence; after compound, maximal acetylcholine stimulation; inhibition, % at 10 µM; 2,400 tested, 14% active; AID 488926;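 active = membrane potential signal drops by more than 5 SD from the mean control signal, in both duplicate plates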
TRPC4/MOR mod – tests whether TRPC6 modulators also affect mouse TRPC4 | shares compounds with TRPC6 inh | HEK293 TRPC4/mu-opioid, membrane potential fluorescence | percent change from control (negative = decrease, positive = increase), % at 10 µM | 2,400 tested, 69% active;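 active = membrane potential signal moved up or down beyond 5 SD of buffer control wells, in both duplicate plates, actives on both sides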
TRPC4/MOR inh 2 – mouse TRPC4 off-target activity of TRPC6 modulators, second screen | shares compounds with TRPC6 inh | inhibition, % at 10 µM | 2,400 tested, 55% active | HEK293 TRPC4/mu-opioid, membrane potential dye fluorescence; stimulated with maximal-effect DAMGO;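 active = drop in membrane potential signal beyond 5 SD of the control wells in both duplicate plates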;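 note: TRPC4 counter screen for TRPC6 hits run under conditions tuned for TRPC6 not TRPC4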
TRPC6 inh conf – mouse TRPC6 inhibitor confirmation; shares compounds with TRPC6 inh; HEK293-TRPC6, membrane potential dye, ACh-evoked depolarization; inhibition, % at 10 µM; 3,300 tested, 43% active; AID 488960;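 active = fluorescence ratio falls more than 5 SD below the full-stimulation control mean, in both duplicate runs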;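 note: integrated fluorescence ratio of peak minus minimum over baseline after agonist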
TRPC6 act confirm – mouse TRPC6 activator confirmation; 2,800 tested, 11% active; HEK293-TRPC6 membrane potential dye fluorescence, FDSS; AID 488961; shares compounds with TRPC6 inh; activation, % at 10 µM;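 active = ratio signal rise beyond 5 SD above unstimulated control wells' mean, seen in both duplicate runs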
A number is an active result; n = inactive; x = not tested or not shown.

SMILES | TRPC4 block | TRPC4 PAM | TRPC6 activator | TRPC6 inh | TRPC4 agonist | HEK293 MPD ctr-2 | HEK293 MPD ctr 2-2 | TRPC4/MOR mod | TRPC4/MOR inh 2 | TRPC6 inh conf | TRPC6 act confirm | others
COCCCNC(=O)C1CCC(CNS(=O)(=O)c2ccc(C)cc2)CC1 (centres undefined) | n | n | n | -6.3 | n | 99% | n | 22% | n | n | n
CC(C)CC(=O)Nc1ccc(S(=O)(=O)Nc2nccs2)cc1 | n | n | n | n | n | x | x | x | x | x | x
COc1ccc(CCC(=O)NNC(=O)c2cc(Cl)ccc2OC)cc1 | n | n | n | n | n | x | x | x | x | x | x
COc1ccc2c(c1)c(C(=O)CN1CCN(Cc3ccccc3)CC1)c(C)n2C | n | n | n | -5.3 | n | n | n | -14% | 60% | n | n
Cc1nc2c(C(=O)N3CCCCC3)cnn2c(C)c1Cc1ccccc1F | n | n | 21.8 | -10.9 | n | 147.0% | n | 28.5% | 30.0% | 114.0% | 177.5%
CN1CCc2c(sc3c2C(=O)NC(/C=C\c2ccccc2)N3)C1 (centres undefined) | n | n | n | -5.71 | n | n | n | -14.5% | 63.0% | 58.5% | n
CCN(CC(=O)Nc1cc(Cl)ccc1C)C(=O)CCS(=O)(=O)c1ccc(C)cc1 | n | n | n | -5.5 | n | n | n | 13% | n | n | n
CN1CCCC(OC(=O)c2cc(F)c(F)c(F)c2F)C1 (centres undefined) | n | n | n | n | n | x | x | x | x | x | x
COc1ccccc1N1CCN(C(=O)c2cc(-c3ccccc3O)on2)CC1 | n | n | n | -5.9 | n | n | n | n | n | n | n
CC1CCN(C(=O)CCNS(=O)(=O)c2ccc3c(c2)oc(=O)n3C)CC1 | n | n | n | n | n | x | x | x | x | x | x
CCN(CC(=O)Nc1c(F)cccc1F)C(=O)c1cnccn1 | n | n | n | n | n | x | x | x | x | x | x
C=CCN(c1ccccc1)S(=O)(=O)c1cccc(C(=O)NCC(c2cccs2)N2CCOCC2)c1 (centres undefined) | n | n | n | n | n | x | x | x | x | x | x
Cc1ccccc1NC(=O)Cc1nnc(SCC(=O)NC2CCCCC2)n1C | n | n | n | n | n | x | x | x | x | x | x
COc1cccc(NC(=S)N(CCCN2CCCC2)Cc2cccn2Cc2ccc(Cl)cc2)c1 | n | n | n | -5.3 | n | n | n | n | 61.5% | 48.5% | n
C=CCNC(=O)C1CCN(S(=O)(=O)c2ccc3ccccc3c2)CC1 | n | n | n | n | n | x | x | x | x | x | x

Screens: PubChem, Johns Hopkins Ion Channel Center
